Screening results deposited in PubChem by The Scripps Research Institute Molecular Screening Center.
This is a sample that favours compounds with a hit; in the whole collection about 4.5% have one here.
OX1R antag-1: blocks the human orexin 1 receptor; O43613; CHO/OX1R cells, Fluo-8 calcium fluorescence, orexin A; inhibition, % at 5 µM; 330,000 compounds, 0.43% hits;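 active = inhibition above its plate's threshold, mean inhibition of all tested compounds on the plate plus 3 SD, cut at about 37% in these data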
OX1R antag-2: antagonists of human orexin 1 receptor (OX1R) | AID 485270 | inhibition, % at 6.6 µM | 330,000 compounds, 1.8% hits | OX1R-expressing cells, FRET antagonist read-out | O43613; in the data active = inhibition mostly above about 38%, no sharp cut-off; inactive = mostly below about 40%
GPR7 antagonist: human neuropeptides B/W receptor 1 antagonism; inhibition, % at 4.4 µM; 290,000 compounds, 1.1% hits; GPR7-expressing cells, fluorescence antagonist assay; P48145; AID 1861; in the data active = inhibition above about 16%, passing the limit was not always enough;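 also: cells stimulated with the agonist NPW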
Target sequence (P48145 whole entry, looked up): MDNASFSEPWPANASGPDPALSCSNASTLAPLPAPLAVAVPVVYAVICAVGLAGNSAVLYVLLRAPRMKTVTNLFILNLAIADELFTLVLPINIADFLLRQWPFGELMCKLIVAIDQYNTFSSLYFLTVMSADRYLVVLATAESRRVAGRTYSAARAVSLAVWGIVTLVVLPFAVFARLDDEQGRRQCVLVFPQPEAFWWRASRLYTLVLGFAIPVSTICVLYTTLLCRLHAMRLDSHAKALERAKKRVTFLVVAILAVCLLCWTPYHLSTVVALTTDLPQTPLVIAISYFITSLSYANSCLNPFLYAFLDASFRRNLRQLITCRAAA
TAAR1 agonist: agonists of human TAAR1; Q96RJ0; activation, % at 3 µM; CHO RD-HGA16 TAAR1, Fluo-8 calcium fluorescence; vehicle wells 0%, saturating PEA agonist 100%; 360,000 compounds, 0.99% hits;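 active = activation above the mean activation of all test compounds in the run plus 3 SD, cut at about 38% in these data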
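Assay system – CHO-derived RD-HGA16 cells with stable Gα16 and human TAAR1 · Compound dosing – one-point dosing at 3 µM (nominal) · Incubation – 17-24 h seeding, 75 min 37 °C dye, 30 min RT · Measured by – kinetic Fluo-8 calcium fluorescence · Control set – DMSO vehicle as 0%, PEA at EC100 as 100% · Repeats – single well for each compound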
TAAR1 antagonist: antagonists of human TAAR1; Q96RJ0; CHO RD-HGA16 TAAR1, Fluo-8 calcium fluorescence, antagonist; inhibition, % at 3 µM; 360,000 compounds, 1.5% hits;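 active = inhibition above a per-plate cutoff, the mean inhibition of test compounds on that plate plus 3 SD, cut at about 49% in these data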
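Material: CHO RD-HGA16 cells bearing hTAAR1; compound dosing: one-point dosing, 3 µM nominal final; schedule: dye loading 75 min at 37 °C, then 30 min room temperature; measured by: calcium fluorescence with Fluo-8; control set: vehicle and agonist controls; replication: n of 1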
CHO parental Ca: counter-screen for OX1R antagonists: effect in parental CHO cells. parental CHO-K1, ATP-induced calcium, Fluo-8 fluorescence. inhibition, % at 5.6 µM. 330,000 compounds, 0.63% hits;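 active = inhibition above that plate's mean sample inhibition plus 3 SD, cut at about 26% in these data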
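Test system: untransfected parental CHO cell line; also added: ATP stimulus; dosing: 5.6 µM, single dose; signal: calcium-sensitive Fluo-8 fluorescence; measure: percent inhibition of ATP-evoked calcium rise, normalized to controls; benchmarks: low control ATP plus DMSO, high control DMSO only; replication: one well per compound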
Each line names hits and unclear results; the compound was inactive in the other large screens.

Nc1cc(OC(=O)c2cccs2)nn1S(=O)(=O)c1ccccc1	TAAR1 agonist 39.7
CC(C)CC(=O)N1CCN(C(=O)c2ccc(F)cc2)CC1	none
CC1CCC2(CC1)NC(=O)N(CC(=O)Nc1ccc(N3CCOCC3)cc1)C2=O (configuration not stated)	CHO parental Ca 71
COc1ccccc1CN1CC(C(=O)NCCCCc2ccccn2)CCC1=O (configuration not stated)	none (no result: OX1R antag-1, OX1R antag-2, GPR7 antagonist, CHO parental Ca)
COc1ccc(Oc2c(Cl)cnn(-c3ccc(Cl)c(Cl)c3)c2=O)cc1	CHO parental Ca 52
Cc1ccc(C(C)C)c(OCCCn2ccnc2C)c1	none
Cn1c2c(c3ccccc31)CCN1CCC[C@]21c1ccccc1	none
O=C(N/N=C/c1ccc2c(c1)OCO2)c1ccc(COc2cccc3cccnc23)cc1	TAAR1 antagonist 49
C#CCN(Cc1ccco1)C(=O)c1nnc2c3cc(OC)ccc3n(S(=O)(=O)c3ccc(OC)cc3)c2n1	none (no result: OX1R antag-1, OX1R antag-2, GPR7 antagonist, CHO parental Ca)
COc1ccc(NS(=O)(=O)c2ccc(Cl)c(NC(=O)c3ccccc3F)c2)cc1	OX1R antag-2 49 (no result: GPR7 antagonist)
Cc1nn(Cc2cccc(F)c2)c(C)c1NC(=O)c1ccc(COc2ccccc2Cl)cc1	TAAR1 antagonist 101
O=C(c1cc(COc2cccc(C(F)(F)F)c2)on1)N1CCC(Oc2cccnc2)CC1	CHO parental Ca 39
CN1CCN(S(=O)(=O)c2ccc(Br)c3nsnc23)CC1	OX1R antag-2 65
COC(=O)Cc1nnn2c1[C@H](C)[C@@H](OC)c1ccc(C(F)(F)F)cc1-2	none (no result: OX1R antag-1, OX1R antag-2, GPR7 antagonist, CHO parental Ca)
O=C(C1CCCCC1)N1CCN=C1SCc1cccnc1	none
O=C(Nc1ccccc1Cl)Nc1ccccc1Cl	none
O=[N+]([O-])c1c(NCCCO)cc(Sc2nc3ccccc3s2)c2nonc12	OX1R antag-1 54, OX1R antag-2 45, CHO parental Ca 51 (no result: TAAR1 agonist, TAAR1 antagonist)
Cc1nc(C(=O)O)nn1-c1ccc([N+](=O)[O-])cc1	OX1R antag-2 45.6
CCOc1ccc2nc(NC(=O)c3ccccn3)sc2c1	none
COc1cccc(-c2ccc(C#N)c(SCC(=O)NCCc3cccc(Cl)c3)n2)c1	TAAR1 antagonist 72.1
Cc1ccc(/C=C2\SC(=O)N(CCNC(=O)C3CSC4(C)CCC(=O)N34)C2=O)cc1 (configuration not stated)	none (no result: GPR7 antagonist)
CC(C)CC1C(=O)N(Cc2cn(CCC3OCCO3)nn2)CCS(=O)(=O)N1Cc1ccc(-c2cccc(N(C)C)c2)cc1 (configuration not stated)	TAAR1 antagonist 52 (no result: OX1R antag-1, OX1R antag-2, GPR7 antagonist, CHO parental Ca)
COc1ccc(-c2cc(C)no2)cc1S(=O)(=O)N1CCN(c2cccc(C)c2)C(C)C1 (configuration not stated)	none
Cc1ccc(C(=O)NCC(=O)OCc2nnc(-c3ccc([N+](=O)[O-])cc3)o2)s1	OX1R antag-2 38 (no result: GPR7 antagonist)
O=C(NC1=NCCS1)c1ccc([N+](=O)[O-])cc1Cl	OX1R antag-2 49
O=C(c1ccc(F)cc1)c1ccc(-c2ccc(F)cc2)nc1	none
O=C1c2cccc(O)c2C(=O)c2c(O)cc(CO)cc21	OX1R antag-2 48 (no result: GPR7 antagonist, TAAR1 agonist, TAAR1 antagonist)
CC(=O)OC[C@]12CC[C@H]3[C@@](C)(CC[C@H]4C(C)(C)CCC[C@]34C)[C@@H]1CC(C1=CC(=O)OC1O)O2 (some centres not stated)	TAAR1 antagonist 60 (no result: OX1R antag-1, OX1R antag-2, GPR7 antagonist, CHO parental Ca)
COCCCNC(=O)c1cc(-c2cccnc2)nc2ccccc12	none
O=C(N[C@@H](Cc1cccnc1)C(=O)N1CCC[C@H]1C(=O)NCc1ccccc1)c1ccc(Cl)c(Cl)c1	none (no result: OX1R antag-1, OX1R antag-2, GPR7 antagonist, CHO parental Ca)
C=CCn1c(O)c(N=NC(=O)CNC(=O)c2cccs2)c2ccccc21	none
CC(C)(C)C(=O)/C=c1\s/c(=C\c2ccc(-c3ccc([N+](=O)[O-])cc3)o2)c(=O)n1CC(=O)NC(N)=O	OX1R antag-1 71.3, TAAR1 agonist 53.1, TAAR1 antagonist 59.5, CHO parental Ca 64.4
